# Compounds with a hit are over-represented: about 9.4% of the library has one in this group of screens.
# CSC inhib: cancer stem cell inhibition | cancer stem cell-like cells viability, luminescence | inhibition, % at 7.5 µM | 300,000 tested, 1.1% active; in the data active means inhibition above about 75%; inconclusive means no clear call, values can overlap the other calls; tested in HMLE shEcad cells
# Lmaj promast: Leishmania major promastigote growth inhibition; Leishmania major promastigotes, resazurin fluorescence viability; inhibition, % at 10 µM; 200,000 tested, 9% active; in the data active means inhibition above about 50%;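 further: promastigotes grown with compound for 44 hours at 28 °C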
# T cruzi repl: blocks replication of Trypanosoma cruzi; T. cruzi beta-gal in NIH3T3, luminescence, 90 h; inhibition, % (test concentration not listed); 300,000 tested, 1.4% active; AID 1885;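 active means mean inhibition across valid replicates above about 55%, limit read from the data; inconclusive means mean below that limit but half or more replicates reach it; inactive means mean below it, under half of replicates reach it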;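 further: signal also drops with host cell toxicity which is not excluded here; 0% = plate median of DMSO wells and 100% = zero luminescence signal; higher percent means less beta-gal luminescence so fewer parasites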
#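 System: NIH/3T3 fibroblasts plus reporter T. cruzi. Medium: DMEM plus 2% FBS. Probe or stimulus: 5000 reporter trypomastigotes per well. Compound: single 50 nL compound addition per well in DMSO. Incubation: co-culture of at least 90 h after 3 h attachment. Detection: GalScreen β-gal luminescence, detergent lysis, 60 min. Evaluation: parasite load inhibition, %.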
# Mdm2 MdmX PPI: disrupts the human Mdm2-MdmX interaction; 330,000 tested, 3% active; inhibition, % at 8 µM; SaOS-2 split-luciferase Mdm2/MdmX complementation, luminescence; O15151+Q00987;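 active means inhibition of at least 50% at 8 µM in the primary screen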
# Target sequence (O15151 whole entry, looked up): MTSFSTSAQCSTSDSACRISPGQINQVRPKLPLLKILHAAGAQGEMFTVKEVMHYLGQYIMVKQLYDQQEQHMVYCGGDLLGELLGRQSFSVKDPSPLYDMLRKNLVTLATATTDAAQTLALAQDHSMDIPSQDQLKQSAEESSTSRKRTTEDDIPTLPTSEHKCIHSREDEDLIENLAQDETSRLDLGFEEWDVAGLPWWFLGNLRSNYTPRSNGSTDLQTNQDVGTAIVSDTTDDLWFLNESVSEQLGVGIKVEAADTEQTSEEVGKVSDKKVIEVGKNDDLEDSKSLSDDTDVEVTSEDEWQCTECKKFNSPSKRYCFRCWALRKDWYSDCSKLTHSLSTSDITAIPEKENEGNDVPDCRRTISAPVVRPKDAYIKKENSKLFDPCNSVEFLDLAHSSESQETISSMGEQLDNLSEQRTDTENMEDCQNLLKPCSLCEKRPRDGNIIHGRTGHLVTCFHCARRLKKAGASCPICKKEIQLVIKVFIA
# Target sequence (Q00987 whole entry, looked up): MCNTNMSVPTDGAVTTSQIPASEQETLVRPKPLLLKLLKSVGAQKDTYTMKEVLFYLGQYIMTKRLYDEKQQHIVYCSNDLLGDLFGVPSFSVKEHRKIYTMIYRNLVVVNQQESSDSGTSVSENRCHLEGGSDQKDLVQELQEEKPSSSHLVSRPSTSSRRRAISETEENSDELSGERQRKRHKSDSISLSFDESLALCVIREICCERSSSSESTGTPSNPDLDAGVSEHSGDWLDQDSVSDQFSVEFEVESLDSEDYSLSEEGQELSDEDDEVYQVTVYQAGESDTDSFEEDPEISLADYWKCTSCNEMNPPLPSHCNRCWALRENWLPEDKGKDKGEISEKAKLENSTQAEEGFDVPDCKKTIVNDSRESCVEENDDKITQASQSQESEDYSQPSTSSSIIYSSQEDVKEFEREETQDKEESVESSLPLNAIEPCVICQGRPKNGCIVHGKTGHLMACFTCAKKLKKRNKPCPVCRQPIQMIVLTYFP
# Beta apoptosis: blocks beta cell apoptosis; AID 435005; 300,000 tested, 0.8% active; INS-1E cytokine-induced death, ATP luminescence, 48 h; percent of positive-control rescue, neutral wells zero; protection from apoptosis, % (test concentration not listed);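 active means Every replicate reaches about 75%, or at least half do and their mean reaches it too, limit read from the data; inconclusive means At least half of replicates reach the limit but their mean does not; inactive means Under half of replicates reach the limit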;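 further: 0% = cytokine-treated negative control wells and 100% = positive control rescue; higher means more ATP so stronger rescue from cytokine killing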
# SKKanGAS inh: blocks kanamycin growth of S. pyogenes SKKanGAS strain; BacTiter-Glo, 6 h; inhibition, % at 7.5 µM; AID 1662; 300,000 tested, 1.3% active;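 active means mean replicate score, as percent of positive control median, at least 50; inconclusive means mean below 50 but one replicate at or above 50; inactive means mean and every replicate below 50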;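 further: strain carries kanamycin resistance gene driven by streptokinase promoter and grows in 40 µg/ml kanamycin; loss of luminescence reflects streptokinase promoter inhibition or plain growth inhibition; 0% = median of DMSO wells and 100% = positive control at its reference dose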
# * marks the source's active call; other numbers are inactive results; ? = inconclusive; · = not tested or not shown.
SMILES,CSC inhib,Lmaj promast,T cruzi repl,Mdm2 MdmX PPI,Beta apoptosis,SKKanGAS inh
COc1cc(C(=O)ON=C2C=C(C)C(=O)C(C)=C2)cc(OC)c1OC,34.6,89.1*,-12.5,10.4,-0.2,-7.6
Cc1occc1-c1nc(-c2ccccn2)no1,15.7,-2.4,-9.4,-70.2,21.6,1.3
O=C(NC1CC1)c1ccc(Cl)c(S(=O)(=O)N2CCOCC2)c1,-6.5,·,-21.3,-3.6,-1.5,1.3
CCCCCC(=O)Nc1nc(C)c(-c2csc(Nc3ccc(Cl)cc3)n2)s1,45.5,28.6,20.7,17.5,0.5,16.8
COc1ccc(-c2nnn3c2nc(NCc2ccccc2)c2ccccc23)cc1,5.9,12.5,-21.6,16.3,5.8,1.2
COc1ccc(OC)c(C(c2nnnn2C2CCCC2)N2CCN(c3ccc(F)cc3)CC2)c1 (stereo unspecified),·,91.8*,25.0,13.8,-3.8,2.5
COc1ccc(NS(=O)(=O)c2cccc(C(=O)NCCCn3ccnc3)c2)cc1,-3.0,·,4.7,15.8,-3.8,15.3
O=[N+]([O-])c1cccnc1N1CCC(c2cc(-c3cccc(C(F)(F)F)c3)n[nH]2)CC1,122.7*,17.1,52.1,46.1,29.7,100.0*
CCN(CC)c1ccc(/C=N/NC(=O)Cc2cccs2)c(O)c1,29.3,98.2*,38.9,·,91.5*,9.7
N#Cc1ccc(-c2ccc(OCC(O)CN3CCCCC3)cc2)cc1 (stereo unspecified),-3.0,·,61.9*,-30.6,-0.7,2.0
Cc1cc2c(cn1)C(CCC#N)(CCC#N)c1ccccc1-2,-16.7,·,-7.2,16.5,-0.7,1.3
CCOCCN1CCN(c2c(CC)c(C)nc3cc(-c4cc(OC)cc(OC)c4)nn23)CC1,-4.3,72.2*,15.5,15.8,5.2,6.8
Cc1cc(NC(=O)COc2ccccc2C)ccc1NC(=O)c1cccs1,-1.1,·,-16.9,16.8,-4.3,5.0
COC(=O)c1ccccc1S(=O)(=O)N1CCC(C(=O)NCCC2=CCCCC2)CC1,-13.6,·,·,9.1,2.4,·
COC(=O)C(Oc1ccc2c(-c3ccc(OC)cc3)cc(=O)oc2c1)c1ccccc1 (stereo unspecified),1.0,13.3,-11.5,27.2,-7.9,10.0
O=C1c2ccccc2C(=O)N1CCCON1C(=O)c2ccccc2C1=O,-18.7,50.3*,-15.3,17.8,-0.2,-5.3
COCCCN1CN(S(=O)(=O)c2ccc(Cl)cc2)c2nc3ccccc3nc21,·,59.2*,17.6,-24.9,-4.5,12.6
CCOc1ccc(S(=O)(=O)N2CCOCC2)cc1NC(=O)c1ccc(N2CCCC2=O)cc1,3.1,·,-1.9,-9.5,7.3,0.0
O=[N+]([O-])c1nn(-c2ccccc2)[n+]([O-])c1N1CCN(c2ccccc2F)CC1,-7.0,44.5,56.9*,-8.0,-4.2,-13.9
CCCSc1ccc([C@H]2N[C@@](C)(C(=O)OC)[C@H]3C(=O)N(C)C(=O)[C@@H]23)cc1OC,7.7,·,10.1,23.1,·,5.7
O=C(N=C1N=C2C=CC(Br)=CN2Cc2ccccc21)c1ccc([N+](=O)[O-])cc1[N+](=O)[O-],-0.1,·,56.6*,-102.9,-0.8,9.0
CCOc1ccccc1N1CCN(C(=O)c2ccccc2SCC(=O)N2CCCC2)CC1,-6.3,·,2.8,15.2,-7.0,-0.5
Cc1ccc(S(=O)(=O)N2CCCCC2C)cc1[N+](=O)[O-] (stereo unspecified),-8.2,·,-1.7,0.9,2.5,-0.8
COc1ccc(/C=N/Nc2ccccc2)cc1Cn1nc(C)c([N+](=O)[O-])c1C,10.1,76.7*,19.5,-4.5,·,-4.6
Cc1ccc2c(c1)-c1c(ssc1=S)C(C)(C)N2C(=O)CSC1=NCCS1,15.5,87.2*,26.8,36.0,3.9,-2.0
SMILES,CSC inhib,Lmaj promast,T cruzi repl,Mdm2 MdmX PPI,Beta apoptosis,SKKanGAS inh
O=C(COc1ccccc1)NCC(=O)N/N=C/c1ccc(O)cc1O,43.8,·,13.4,4.7,10.5,-6.2
C=CCc1ccc(OCCOCCNCCCC)c(OC)c1,20.7,95.8*,10.2,5.3,-9.8,-6.1
CC(=O)N1CCN(c2ccc(NC(=O)c3ccc(Br)o3)cc2Cl)CC1,3.6,9.3,17.8,-5.0,3.5,-0.7
CN(Cc1cccs1)C(=O)Cn1cnc2ccccc2c1=O,5.9,-3.9,1.2,-18.2,1.7,-19.0
O=C(N/N=C\C=C\c1ccc2c(c1)OCO2)C1COc2ccccc2O1 (stereo unspecified),-4.4,65.3*,-12.8,17.7,-2.9,-4.2
COc1ccc2nc(NC3=NC(c4ccccc4)CC(=O)N3)nc(C)c2c1 (stereo unspecified),9.9,94.4*,46.5,24.0,-9.9,1.9
Cc1onc(-c2c(Cl)cccc2Cl)c1C(=O)NCCCN1CCOCC1,15.9,87.7*,7.1,13.2,-2.3,-0.2
Cc1cc(OCCCCCNCCO)ccc1Cl,34.6,100.0*,26.5,5.1,-5.7,-2.0
CC(C)(C)NNC(=S)Nc1ccc(S(=O)(=O)N2CCOCC2)cc1,0.4,-0.5,-1.0,-0.8,2.6,-2.7
Cc1ccc(C)c(Nc2ncnc(N)c2[N+](=O)[O-])c1,·,61.0*,4.8,18.3,·,4.6
Cc1c(C(C)CCCO)oc(=O)c2c1Oc1c(C)c(C(C)C[C@H](C)O)oc(=O)c1C2 (stereo partly specified),-3.4,·,·,6.9,0.9,·
COc1ccccc1NC(=O)CSc1nn2c(=O)c(C)nnc2s1,2.5,·,-14.5,-12.4,-6.0,-1.6
COc1ccc(-n2c(SCC(=O)Nc3cc(C(=O)O)ccc3C)nc3ccccc3c2=O)cc1Cl,14.2,·,-2.3,10.5,-4.8,2.1
O=C(N/N=C\c1ccc(-c2ccccc2[N+](=O)[O-])o1)C1COc2cc3ccccc3cc2O1 (stereo unspecified),3.4,96.1*,-9.1,12.9,·,15.6
Cc1cccc(N2CCN(C(=O)COc3ccc4c(c3)CCC4)CC2C)c1 (stereo unspecified),·,·,·,5.3,·,·
CC1(C)CC2CC(C)(CN2S(=O)(=O)c2ccc(C(=O)Nc3cccc(S(=O)(=O)N4CCOCC4)c3)cc2)C1 (stereo unspecified),·,99.2*,48.9,20.0,1.7,12.8
COc1ccc(C(=O)c2c(C)c3ccccc3n2CC(O)CNC(C)C)cc1 (stereo unspecified),-8.5,96.7*,42.1,42.6,101.9*,-12.3
CCCCN1C2=NC(c3ccccc3)CN2c2ccccc21 (stereo unspecified),-18.0,·,-8.1,-4.2,8.6,-2.2
O=[N+]([O-])c1ccc(O)c(NC(=S)Nc2ccccc2)c1,12.4,-0.3,-6.8,-22.4,8.5,15.1
COc1ccc(S(=O)(=O)NCc2ccco2)cc1N(C)S(=O)(=O)c1ccccc1,-17.6,59.5*,19.8,3.8,-3.2,-6.3
Nc1nc(Nc2cccc3ccccc23)nc(C2CCCC2=O)n1 (stereo unspecified),3.2,-3.1,4.7,28.3,4.7,6.1
COc1ccc(/C=C(\NC(=O)c2ccc(OC)cc2)C(=O)N2CCCCC2)cc1,-13.5,·,-8.1,0.6,-4.1,5.2
CC(C)c1ccc(OC(=O)c2ccc3c(=O)n4c(nc3c2)CCC4)cc1,-5.7,·,-6.5,-1.0,·,80.5*
